Inhibition, inhibition and Ki data for 6 compounds are collected here from ChEMBL document CHEMBL1125206, “Modification of the enkephalin "message" with an artificial polycationic C-terminus” (J Med Chem, 1991).

Starred links: 1 amine or outer side, 2 acyl side, 3 side chain; linkers in the order of their positions; H or OH if unused. Residues, ends and D or L forms follow the SMILES beside them. Ethylenediamine = C(CN[*:2])N[*:1]; GABA = NCCCC(=O)O

As usually defined, the Inhibition is how much of the control response was suppressed. Low readings indicate little suppression, high ones strong suppression. As usually defined, the inhibition is the percentage by which the read-out fell short of the control. Higher therefore signals a strong effect. One may read the Ki as a measure of affinity in units of concentration, obtained from inhibition or displacement.

For test [1], the species on record is Cavia porcellus. In words: Inhibition of electrically evoked contractions in guinea pig ileum at 10e-6 M with cocktail comprised of 10 uM thiophan, and 10 mM L-leucylleucine. The class given is functional. The method, boiled down:
(§1)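 Isolated guinea pig ileum, electrically stimulated; inhibition of evoked contractions by compound (HCl salt) at 10⁻⁶ M final. Only tissues responding to 10⁻⁷ M morphine reference were used. Values are the average of two or three experiments.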

The species entered for test [2] is Cavia porcellus. In words: The compound was tested for inhibition of electrically evoked contractions in guinea pig ileum with bestatin at 10e-6 M conc. The class given is functional. The essentials:
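Guinea pig ileum, electrically stimulated. Compound at 10⁻⁶ M final concentration, scored as inhibition of evoked contractions. Tissues were qualified with a morphine response at 10⁻⁷ M. Values are the average of two or three experiments. Compounds tested as HCl salts.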

For test [3], the species on record is Cavia porcellus. In words: Inhibition of electrically evoked contractions in guinea pig ileum at 10e-6 M conc. with cocktail comprised of 10 uM bestatin, 10 uM captopril, 0.3 uM thiophan, and 10 mM L-leucylleucine. The class given is functional. The essentials:
as §1

For test [4], the target named is Kappa-type opioid receptor (Cavia porcellus, UniProt P41144). In words: The compound was tested for binding activity towards opioid receptor kappa in guinea pig brain membranes. The class given is cell membranes. The method, boiled down:
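Guinea pig brain membranes (male Hartley) in competitive radioligand displacement at 25 °C with 100 mM NaCl. κ sites were labelled with 1 nM (-)-[³H]EKC (final), with 500 nM DADLE and 20 nM sufentanil masking other sites. Compounds were tested as HCl salts. Values are single experiments in duplicate or mean ± SEM of three experiments in duplicate.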

For the next test, the target named is Mu-type opioid receptor (Cavia porcellus, UniProt P97266). In words: The compound was tested for binding activity towards opioid receptor mu in guinea pig brain membranes. The class given is cell membranes. The essentials: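 Competitive radioligand binding used male Hartley guinea pig brain membranes at 25 °C in 100 mM NaCl, with 0.5 nM [³H]naloxone (final) for μ sites. Compounds were tested as HCl salts. Data come from single duplicate experiments or are mean ± SEM of three experiments run in duplicate.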

The species entered for test [5] is Cavia porcellus. In words: The compound was tested for inhibition of electrically evoked contractions in guinea pig ileum with bestatin at 10e-6 M. The test is classed as functional. The essentials: as §1

Sequence of Kappa-type opioid receptor (P41144 whole entry): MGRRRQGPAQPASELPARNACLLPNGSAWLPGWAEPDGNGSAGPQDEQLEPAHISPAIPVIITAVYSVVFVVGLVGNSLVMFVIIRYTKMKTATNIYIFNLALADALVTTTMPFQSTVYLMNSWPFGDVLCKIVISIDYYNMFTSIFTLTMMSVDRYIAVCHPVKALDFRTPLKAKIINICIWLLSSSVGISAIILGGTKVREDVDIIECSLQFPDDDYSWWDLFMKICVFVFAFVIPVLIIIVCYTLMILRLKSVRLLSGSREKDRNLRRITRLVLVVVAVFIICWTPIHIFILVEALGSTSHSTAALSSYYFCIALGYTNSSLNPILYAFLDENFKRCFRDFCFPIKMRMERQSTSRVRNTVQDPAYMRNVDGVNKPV
Sequence of Mu-type opioid receptor (P97266 whole entry): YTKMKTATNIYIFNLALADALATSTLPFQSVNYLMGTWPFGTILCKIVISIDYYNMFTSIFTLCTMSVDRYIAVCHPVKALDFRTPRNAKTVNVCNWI

In the test listed under Cavia porcellus [1], `NCCCC(=O)NCCN(CCNC(=O)CCCN)C(=O)CCCN` showed an Inhibition of 0%. In addition, the inhibition at 1 µM in the test filed under Cavia porcellus [2] was found to be 0%.

In the test filed under Cavia porcellus [3], `NCCCC(=O)NCCNC(=O)[C@H](Cc1ccccc1)NC(=O)CNC(=O)CNC(=O)[C@@H](N)Cc1ccc(O)cc1` (H-YGGF-{Ethylenediamine-GABA}) displayed an Inhibition of 28.5%. In the test listed under Cavia porcellus [2], this compound yielded an inhibition at 1 µM of 29.5%. Also, the Ki came to 36.7 µM in test [4] and 16.5 µM on Mu-type opioid receptor.

`NCCCC(=O)NCCCN(CCCNC(=O)[C@H](Cc1ccccc1)NC(=O)CNC(=O)CNC(=O)[C@@H](N)Cc1ccc(O)cc1)C(=O)CCCN` (HELM PEPTIDE1{Y.G.G.F.[NCCCC(=O)NCCCN(CCCN[*:1])C(=O)CCCN]}$$$$V2.0) had an inhibition at 1 µM in the test listed under Cavia porcellus [5] of 13%. In the test filed under Cavia porcellus [1], this compound returned an Inhibition of 12.5%. Further, the Ki in test [4] came to 5.51 µM; at Mu-type opioid receptor, 7.3 µM.

In the test listed under Cavia porcellus [1], `NCCCC(=O)NCCN(CCN(CCNC(=O)[C@H](Cc1ccccc1)NC(=O)CNC(=O)CNC(=O)[C@@H](N)Cc1ccc(O)cc1)C(=O)CCCN)C(=O)CCCN` (HELM PEPTIDE1{Y.G.G.F.[NCCCC(=O)NCCN(CCN(CCN[*:1])C(=O)CCCN)C(=O)CCCN]}$$$$V2.0) returned an Inhibition of 9%. Moreover, the figures for the Ki (in test [4]; on Mu-type opioid receptor) were 3.73 µM and 6.76 µM, respectively.

`NCCCC(=O)NCCN(CCNC(=O)[C@H](Cc1ccccc1)NC(=O)CNC(=O)CNC(=O)[C@@H](N)Cc1ccc(O)cc1)C(=O)CCCN` (HELM PEPTIDE1{Y.G.G.F.[NCCCC(=O)NCCN(CCN[*:1])C(=O)CCCN]}$$$$V2.0) came in with an Inhibition in the test listed under Cavia porcellus [3] of 17.5%. For the same compound, in the test listed under Cavia porcellus [2], the inhibition at 1 µM was found to be 13.5%. The figures for the Ki (in test [4]; at Mu-type opioid receptor) were 8.75 µM and 14.4 µM, respectively.

On to `CC[C@H](C)[C@H](NC(=O)[C@H](CCCNC(=N)N)NC(=O)[C@H](CCCNC(=N)N)NC(=O)[C@H](CC(C)C)NC(=O)[C@H](Cc1ccccc1)NC(=O)CNC(=O)CNC(=O)[C@@H](N)Cc1ccc(O)cc1)C(=O)N[C@@H](CCCNC(=N)N)C(=O)N1CCC[C@H]1C(=O)N[C@@H](CCCCN)C(=O)N[C@@H](CC(C)C)C(=O)N[C@@H](CCCCN)C(=O)O` [ANALOG OF DYNORPHIN A], for which the Ki in test [4] is 0.0036 µM; on Mu-type opioid receptor it was 0.05 µM.
